The test has as its target Transitional endoplasmic reticulum ATPase (Homo sapiens) (UniProt P55072). Kind of test: VCP ATP hydrolysis inhibition, purified enzyme – biochemical, dose response, round 3, SAR follow-up (AID 504650). The conditions noted are these: purified p97 ATPase, Kinase-Glo luminescence. Put shortly:
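material = human p97 ATPase protein | medium = Tris buffer pH 7.4 containing MgCl2 and EDTA | reagent = ATP substrate, 500 µM stock | timing = 10 min room-temperature preincubation, 30 min ATP reaction at 37 °C | detection = luminescent readout of unconsumed ATP (Kinase-Glo Plus) | evaluation = IC50 fitted to percent remaining enzyme activity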
For orientation: Kinase-Glo measures the ATP left after a reaction by luminescence.

The record followed here is PubChem BioAssay AID504650 (Molecular Libraries Program, Specialized Chemistry Center, …, 2011).

Active and inactive are the calls of the source.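 The calls were made as follows: active = IC50 at or below 10 µM; inactive = the rest.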 A value given as a limit tells only on which side of the number the result lay.

Sequence of Transitional endoplasmic reticulum ATPase (Homo sapiens) (P55072 whole entry, looked up): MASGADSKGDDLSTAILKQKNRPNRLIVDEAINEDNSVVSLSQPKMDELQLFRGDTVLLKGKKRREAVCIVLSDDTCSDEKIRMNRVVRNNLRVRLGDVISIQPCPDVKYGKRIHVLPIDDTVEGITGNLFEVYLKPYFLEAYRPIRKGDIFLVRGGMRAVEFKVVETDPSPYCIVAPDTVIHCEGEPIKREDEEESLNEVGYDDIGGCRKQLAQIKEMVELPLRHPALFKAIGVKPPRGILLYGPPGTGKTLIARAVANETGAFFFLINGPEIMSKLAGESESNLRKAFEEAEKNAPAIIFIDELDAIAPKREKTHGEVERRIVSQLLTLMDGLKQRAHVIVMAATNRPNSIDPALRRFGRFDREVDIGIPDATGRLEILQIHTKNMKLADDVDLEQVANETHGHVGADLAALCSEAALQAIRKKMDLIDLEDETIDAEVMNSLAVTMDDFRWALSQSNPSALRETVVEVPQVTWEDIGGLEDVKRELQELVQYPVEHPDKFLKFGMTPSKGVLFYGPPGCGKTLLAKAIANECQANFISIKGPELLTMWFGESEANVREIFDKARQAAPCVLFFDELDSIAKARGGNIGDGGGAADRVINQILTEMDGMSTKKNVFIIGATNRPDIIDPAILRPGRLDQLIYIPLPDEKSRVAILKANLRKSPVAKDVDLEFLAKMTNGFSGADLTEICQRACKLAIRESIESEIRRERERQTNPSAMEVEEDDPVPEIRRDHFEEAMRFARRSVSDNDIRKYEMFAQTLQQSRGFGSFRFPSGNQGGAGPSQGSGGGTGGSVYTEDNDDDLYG

Turning to `COc1cccc2c(NCc3ccccc3)nc(Nc3cccc(Cl)c3)nc12`, the IC50 (commonly the concentration at which inhibition is half-maximal) is 500 nM.

As to `COc1cccc2c(NCc3ccccc3)nc(-n3c(N)nc4cc(C)ccc43)nc12`, the IC50 is 240 nM.

For `COc1cccc2c(NCc3ccccc3)nc(-n3c(N)nc4cc(Br)ccc43)nc12`, the IC50 is 800 nM.

As for `COc1cccc2c(NCc3ccccn3)nc(N3CCNc4ccccc43)nc12`, the IC50 is > 30000 nM (inactive).

`COc1cccc2c(NCc3ccccc3)nc(Nc3cccc(F)c3)nc12`: the IC50 is 520 nM.

`COc1cccc2c(NCc3ccc(F)cc3)nc(N3CCOc4ccccc43)nc12`: the IC50 is 1900 nM.

As to `COc1cccc2c(NCc3ccccc3)nc(-n3c(N)nc4cc(C)c(C)cc43)nc12`, the IC50 is 2000 nM.

Turning to `c1ccc(CNc2nc(N3CCc4ccccc4C3)nc3ccccc23)cc1`, the IC50 entry is “inactive”.

With `COc1cccc2c(NCc3ccccc3)nc(Nc3nc4ccccc4s3)nc12`, the half-inhibitory concentration (IC50) is 500 nM.

As to `COc1cccc2c(NCc3ccccc3)nc(NCc3cncs3)nc12`, the IC50 entry is “inactive”.

On to `COc1cccc2c(NCc3ccccc3)nc(-n3cnc4ccccc43)nc12`, for which the 50% inhibitory concentration (IC50) is 3300 nM.

Turning to `COc1cccc2c(NCc3cccs3)nc(N3CCOc4ccccc43)nc12`, the IC50 was 1200 nM.

For the compound `COc1cccc2c(NCc3ccccc3)nc(NC(=O)Nc3ccccc3)nc12`, the IC50 is > 30000 nM (inactive).

Take `OCCOc1cccc2c(NCc3ccccc3)nc(N3CCOc4ccccc43)nc12`: the half-inhibitory concentration (IC50) is 170 nM.

Consider `COc1cccc2c(NCc3ccccc3)nc(Nc3ccccc3O)nc12`, for which the IC50 is 2600 nM.

For `COc1cccc2c(NCc3ccccc3)nc(NC(C)c3ccccc3)nc12` (stereo unspecified), the IC50 entry is “inactive”.

In the case of `c1ccc(CNc2ccnc(N3CCOc4ccccc43)n2)cc1`, the IC50 is 2900 nM.

With `COc1cccc2c(NCC3CCCCC3)nc(N3CCOc4ccccc43)nc12`, the IC50 was 7400 nM.

On to `COc1cccc2c(NCc3ccccc3)nc(-n3c(=O)oc4ccccc43)nc12`, for which the half-inhibitory concentration (IC50) is 110 nM.

On to `COc1cccc2c(NCc3ccccc3)nc(-n3c(N)nc4c(C)cccc43)nc12`, for which the IC50 is 45 nM.

`COc1cccc2c(NCc3ccccc3)nc(N3CCN(C(C)=O)CC3)nc12`: the IC50 is > 30000 nM (inactive).

Regarding `Clc1ccccc1-c1nc(N2CCCc3ccccc32)c2ccccc2n1`, the IC50 is > 30000 nM (inactive).

Turning to `COc1cccc2c(NCc3ccccc3O)nc(N3CCOc4ccccc43)nc12`, the IC50 was 4600 nM.

In the case of `COCCOc1cccc2c(NCc3ccccc3)nc(N3CCOc4ccccc43)nc12`, the IC50 was 600 nM.

For `CCN(CC)CCOc1cccc2c(NCc3ccccc3)nc(N3CCOc4ccccc43)nc12`, the IC50 was 400 nM.

`CN(c1ccccc1)c1nc(NCc2ccccc2)c2ccccc2n1`: the IC50 is > 30000 nM (inactive).

Turning to `Nc1nc2ccccc2n1-c1nc(NCc2ccccc2)c2ccccc2n1`, the IC50 is 110 nM.

Regarding `COc1cccc2c(NCc3ccccc3)nc(-n3c(N)nc4cc(Cl)ccc43)nc12`, the IC50 is 700 nM.

Take `COc1cccc2c(NCc3ccccc3)nc(NCC3CCCCC3)nc12`: the IC50 was 5400 nM.

On to `COc1cccc2c(NCc3ccccc3)nc(N3CCN(C)c4ccccc43)nc12`, for which the IC50 is 3100 nM.

For `COc1cccc2c(NCc3ccccc3)nc(N3CCOc4ccccc43)nc12`, the IC50 was 200 nM.

For the compound `c1ccc(CNc2nc(N3CCOc4ccccc43)nc3c2CCCC3)cc1`, the 50% inhibitory concentration (IC50) is 110 nM.

Turning to `Cc1nc(N2CCOc3ccccc32)nc(NCc2ccccc2)c1C`, the IC50 was 1100 nM.

Take `CCCCOc1cccc2c(NCc3ccccc3)nc(N3CCOc4ccccc43)nc12`: the IC50 is 2630 nM.

Turning to `COc1cccc2c(NCc3ccccc3)nc(N3CCN(C)CC3)nc12`, the IC50 is > 30000 nM (inactive).

For the compound `c1ccc(CNc2nc(N3CCOc4ccccc43)nc3ccsc23)cc1`, the half-inhibitory concentration (IC50) is 400 nM.

On to `c1ccc2c(c1)OCCN2c1nc(N2CCOc3ccccc32)c2ccccc2n1`, for which the IC50 was > 30000 nM (inactive).

On to `COc1cccc2c(NCc3ccccc3)nc(N3CCNc4ccccc43)nc12`, for which the IC50 is 900 nM.

With `COc1cccc2c(NCc3ccccc3)nc(N3CCOCC3)nc12`, the IC50 entry was “inactive”.

Regarding `COc1cccc2c(NCc3ccccc3)nc(Nc3nc4ccccc4n3C)nc12`, the IC50 is 300 nM.

In the case of `COc1cccc2c(NCc3ccccc3)nc(-n3c(N)nc4ccccc43)nc12`, the IC50 was 110 nM.

`COc1cccc2c(NCc3ccccc3)nc(N3CCN(C(C)=O)c4ccccc43)nc12`: the IC50 was 2700 nM.

Consider `CC(C)Nc1nc(Nc2cccc(Cl)c2)nc2ccccc12`, for which the IC50 was > 30000 nM (inactive).

Take `COc1cccc2c(NCc3ccccc3)nc(N(C)Cc3ccccc3)nc12`: the half-inhibitory concentration (IC50) was 7000 nM.

On to `c1ccc(CNc2nc(N3CCOc4ccccc43)nc3c(-c4ccccc4)cccc23)cc1`, for which the IC50 was 3500 nM.

Turning to `Nc1nc2ccccc2n1-c1nccc(NCc2ccccc2)n1`, the IC50 is 2800 nM.

Consider `Oc1cccc2c(NCc3ccccc3)nc(N3CCOc4ccccc43)nc12`, for which the IC50 was 1200 nM.

With `COc1cccc2c(NCc3ccccc3)nc(-n3c(N)nc4cc(F)ccc43)nc12`, the IC50 was 80 nM.

`COc1cccc2c(NCc3ccccc3)nc(NCc3cccs3)nc12`: the IC50 is 1700 nM.

Consider `COc1cccc2c(NCc3ccccn3)nc(N3CCOc4ccccc43)nc12`, for which the IC50 result was “inactive”.

For `Nc1nc2ccccc2n1-c1nc2c(c(NCc3ccccc3)n1)CCCC2`, the half-maximal inhibitory concentration (IC50) was 50 nM.

`COc1ccc(-c2cccc3c(NCc4ccccc4)nc(N4CCOc5ccccc54)nc23)cc1`: the concentration for half-maximal inhibition (IC50) is 1100 nM.

As to `COc1cccc2c(NCc3ccc(O)cc3)nc(N3CCOc4ccccc43)nc12`, the IC50 was 2400 nM.

Regarding `COc1ccc2c(c1)nc(N)n2-c1nc(NCc2ccccc2)c2cccc(OC)c2n1`, the IC50 is 480 nM.

Regarding `N#CCOc1cccc2c(NCc3ccccc3)nc(N3CCOc4ccccc43)nc12`, the IC50 is 400 nM.

Take `COc1cccc2c(NCc3ccccc3)nc(Nc3cc(C)cc(F)c3)nc12`: the half-inhibitory concentration (IC50) was 1500 nM.
